Assay results: ChEMBL document CHEMBL1133118 (J Med Chem, 2000)
Values belong to the compound of their own block, whether it stands above or below them.

What was measured:
Adenosine receptor A1 [1] = biological target: T1, Adenosine receptor A1 (Homo sapiens, UniProt P30542); assay: Displacement of [3H]DPCPX from human adenosine A1 receptor expressed in CHO cells; range 885-1163; type: cell-based
T1 sequence (P30542 whole entry): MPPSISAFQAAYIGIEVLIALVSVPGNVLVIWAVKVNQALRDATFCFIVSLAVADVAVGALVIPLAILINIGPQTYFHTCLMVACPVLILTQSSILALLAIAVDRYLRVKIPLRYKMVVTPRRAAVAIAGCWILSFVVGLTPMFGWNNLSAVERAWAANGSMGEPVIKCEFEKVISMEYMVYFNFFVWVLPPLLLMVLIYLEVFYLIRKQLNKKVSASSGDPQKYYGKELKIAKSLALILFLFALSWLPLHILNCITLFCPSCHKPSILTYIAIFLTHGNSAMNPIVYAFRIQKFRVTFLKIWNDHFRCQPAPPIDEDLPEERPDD

Adenosine receptor A2a [2] = biological target: T2, Adenosine receptor A2a (Homo sapiens, UniProt P29274); assay: Displacement of [3H]-SCH- 58261 from human adenosine A2A receptor expressed in CHO cells; range 632-1003; type: cell-based
T2 sequence (P29274 whole entry): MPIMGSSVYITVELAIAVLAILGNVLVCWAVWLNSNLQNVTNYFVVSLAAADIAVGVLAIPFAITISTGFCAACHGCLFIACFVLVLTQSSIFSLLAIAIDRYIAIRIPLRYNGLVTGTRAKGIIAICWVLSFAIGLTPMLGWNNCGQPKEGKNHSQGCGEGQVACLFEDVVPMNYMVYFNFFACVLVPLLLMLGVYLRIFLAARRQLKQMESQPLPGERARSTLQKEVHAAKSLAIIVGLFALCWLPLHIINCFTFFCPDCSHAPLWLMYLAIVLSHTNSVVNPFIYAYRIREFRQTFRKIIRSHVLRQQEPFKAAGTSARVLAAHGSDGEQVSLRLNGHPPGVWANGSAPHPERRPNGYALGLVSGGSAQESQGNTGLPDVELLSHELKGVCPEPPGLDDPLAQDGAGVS
How it was run: (§1)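 Membranes from CHO cells stably expressing human A2A receptor, grown in DMEM/F12 without nucleosides, resuspended in 50 mM Tris HCl, 10 mM MgCl2, pH 7.4; 50 μg protein/assay. Competition with [3H]SCH 58261 at 6–8 or more compound concentrations, 60 min at 25 °C; nonspecific binding with 50 μM NECA. Filtration on GF/B filters, scintillation counting; n=3-6.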

Adenosine receptor A3 [3] = biological target: T3, Adenosine receptor A3 (Homo sapiens, UniProt P0DMS8); assay: Displacement of [3H]MRE3008-F20 from human adenosine A3 receptor expressed in CHO cells; range 2.13-3.62; type: cell-based
T3 sequence (P0DMS8 whole entry): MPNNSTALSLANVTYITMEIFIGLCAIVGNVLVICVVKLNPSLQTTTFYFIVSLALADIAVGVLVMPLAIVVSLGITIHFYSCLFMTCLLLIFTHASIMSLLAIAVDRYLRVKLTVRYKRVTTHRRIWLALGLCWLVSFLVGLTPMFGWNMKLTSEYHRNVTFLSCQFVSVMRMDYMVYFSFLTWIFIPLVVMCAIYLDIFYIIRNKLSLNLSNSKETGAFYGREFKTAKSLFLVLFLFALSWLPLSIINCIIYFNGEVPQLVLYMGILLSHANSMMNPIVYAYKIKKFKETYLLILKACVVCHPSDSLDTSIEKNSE

[4] = biological target: Adenosine receptors; A1 & A3 (Homo sapiens) (UniProt P30542+P0DMS8); assay: Ratio of binding affinity of human A1 receptor to that of human A3 receptor; type: protein assay
How it was run: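 Ki ratio from displacement in CHO membranes, 6–8 concentrations, n=3-6, filtration counting. A1: 1 nM [3H]DPCPX, 50 μg protein, 120 min at 25 °C, nonspecific with 10 μM CHA. A3: 1 nM [3H]MRE3008-F20, 50 μg protein, Tris/10 mM MgCl2 pH 7.4, 120 min at 4 °C, nonspecific with 1 μM MRE3008-F20.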

[5] = biological target: Adenosine receptors; A2b & A3 (Homo sapiens) (UniProt P29275+P0DMS8); assay: Ratio of binding affinity of human A2B receptor to that of human A3 receptor; type: protein assay
How it was run: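 Ki ratio, n=3-6, 6–8 concentrations. A2B in HEK-293 membranes (20 μg): 40 nM [3H]DPCPX, 50 mM Tris HCl, 10 mM MgCl2, 1 mM EDTA, 0.1 mM benzamidine pH 7.4, 2 IU/mL adenosine deaminase, 60 min at 25 °C, nonspecific with 100 μM NECA. A3 in CHO membranes (50 μg): 1 nM [3H]MRE3008-F20, 120 min at 4 °C.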

[6] = biological target: T4, Adenosine receptor A3 (Homo sapiens) (UniProt P0DMS8); settings: CHO, 1 uM
T4 sequence (whole entry): T3 sequence (P0DMS8 whole entry)

Adenosine receptor A2b [7] = biological target: T5, Adenosine receptor A2b (Homo sapiens, UniProt P29275); assay: Displacement of [3H]DPCPX from Adenosine A2b receptor expressed in HEK-293 cells; range 432-469
T5 sequence (P29275 whole entry): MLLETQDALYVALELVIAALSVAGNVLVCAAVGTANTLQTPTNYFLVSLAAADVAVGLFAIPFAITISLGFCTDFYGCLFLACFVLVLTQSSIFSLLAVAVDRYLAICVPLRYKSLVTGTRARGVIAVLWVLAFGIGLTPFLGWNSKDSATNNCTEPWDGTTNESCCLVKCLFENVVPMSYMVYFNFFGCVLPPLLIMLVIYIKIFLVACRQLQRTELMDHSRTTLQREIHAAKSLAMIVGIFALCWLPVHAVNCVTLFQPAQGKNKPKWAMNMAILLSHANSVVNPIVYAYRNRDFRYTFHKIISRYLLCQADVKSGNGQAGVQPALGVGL

Adenosine receptor A2b [8] = biological target: T5, Adenosine receptor A2b; assay: Displacement of [3H]DPCPX from Adenosine A2b receptor expressed in […]; range 226-301; type: cell-based
Adenosine receptor A2a [9] = biological target: T2, Adenosine receptor A2a; assay: Displacement of [3H]-SCH- 58261 from human adenosine A2A receptor expressed in CHO cells; range 1220-1590; type: cell-based
Adenosine receptor A1 [10] = biological target: T1, Adenosine receptor A1; assay: Displacement of [3H]DPCPX from human adenosine A1 receptor expressed in CHO cells; range 928-1297; type: cell-based
Adenosine receptor A3 [11] = biological target: T3, Adenosine receptor A3; assay: Inhibition of cAMP accumulation in CHO cells expressing human adenosine A3 receptor; range 1.7-4.2; type: functional, cell-based
[12] = biological target: T4, Adenosine receptor A3 (Homo sapiens); settings: CHO, 1 uM; remark: listed apart in the source
Adenosine receptor A3 [13] = biological target: T3, Adenosine receptor A3; assay: biochemical
Adenosine receptor A2a [14] = biological target: T2, Adenosine receptor A2a; assay: Displacement of [3H]-SCH- 58261 from human adenosine A2A receptor expressed in CHO cells; range 70-130; type: cell-based; how it was run: as §1
Adenosine receptor A3 [15] = biological target: T3, Adenosine receptor A3; assay: Displacement of [3H]MRE3008-F20 from human adenosine A3 receptor expressed in CHO cells; range 0.52-0.68; type: cell-based
Adenosine receptor A2b [16] = biological target: T5, Adenosine receptor A2b; assay: Displacement of [3H]DPCPX from Adenosine A2b receptor expressed in […]; range 56-89; type: cell-based
Adenosine receptor A1 [17] = biological target: T1, Adenosine receptor A1; assay: Displacement of [3H]-DPCPX from human adenosine A1 receptor expressed in CHO cells; range 213-281; type: cell-based
Adenosine receptor A3 [18] = biological target: T3, Adenosine receptor A3; assay: Inhibition of cAMP accumulation in CHO cells expressing human adenosine A3 receptor; range 3.0-6.9; type: functional, cell-based
[19] = biological target: T4, Adenosine receptor A3 (Homo sapiens); settings: CHO, 1 uM; remark: listed apart in the source
Adenosine receptor A2b [20] = biological target: T5, Adenosine receptor A2b; assay: Displacement of [3H]DPCPX from Adenosine A2b receptor expressed in CHO cells; type: cell-based
Adenosine receptor A2a [21] = biological target: T2, Adenosine receptor A2a; assay: Displacement of [3H]-SCH- 58261 from human adenosine A2A receptor expressed in CHO cells; range 1770-2327; type: cell-based
Adenosine receptor A1 [22] = biological target: T1, Adenosine receptor A1; assay: Displacement of [3H]DPCPX from human adenosine A1 receptor expressed in CHO cells; range 191-339; type: cell-based
Adenosine receptor A3 [23] = biological target: T3, Adenosine receptor A3; assay: Displacement of [3H]MRE3008-F20 from human adenosine A3 receptor expressed in CHO cells; range 17-36; type: cell-based
[24] = biological target: T4, Adenosine receptor A3 (Homo sapiens); assay: Percentage of blockade by 1 uM of the inhibition by 100 nM IB-MECA-inhibited cAMP accumulation in CHO cells expressing human adenosine A3 receptor.; type: functional, cell-based
How it was run: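 CHO cells stably expressing human A3 receptor; membranes in 50 mM Tris HCl, 10 mM MgCl2, 1 mM EDTA pH 7.4 with 5 μM GTP, 0.5 mM […] and 2.0 IU/mL adenosine deaminase. Preincubated 10 min at 37 °C, then IB-MECA (100 nM) and/or antagonist with 1 mM ATP and 10 μM forskolin for 10 min. Boiled 2 min. cAMP read by [3H]cAMP competition with adrenal binding protein.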

Adenosine receptor A1 [25] = biological target: T1, Adenosine receptor A1; assay: Displacement of [3H]DPCPX from human adenosine A1 receptor expressed in CHO cells; range 327-462; type: cell-based
Adenosine receptor A2a [26] = biological target: T2, Adenosine receptor A2a; assay: Displacement of [3H]-SCH- 58261 from human adenosine A2A receptor expressed in CHO cells; range 3420-3788; type: cell-based
Adenosine receptor A2b [27] = biological target: T5, Adenosine receptor A2b; assay: Displacement of [3H]DPCPX from Adenosine A2b receptor expressed in […]; range 1681-1961; type: cell-based
Adenosine receptor A3 [28] = biological target: T3, Adenosine receptor A3; assay: biochemical; remark: listed apart in the source

Structure (SMILES): CCCCn1cc2c(nc(NC(=O)Nc3cccc(Cl)c3)n3nc(-c4ccco4)nc23)n1
Ki (Adenosine receptor A2a [14]): 95 nM
Ki (Adenosine receptor A3 [15]): 0.6 nM
Ki (Adenosine receptor A2b [16]): 70 nM
Ki (Adenosine receptor A1 [17]): 245 nM
IC50 (Adenosine receptor A3 [18]): 4.5 nM
Ratio [4]: 408
Ratio [5]: 116
inhibition [19]: 85%

Structure (SMILES): COc1ccc(NC(=O)Nc2nc3nn(CCc4cc(Br)c(Br)cc4Br)cc3c3nc(-c4ccco4)nn23)cc1
Ki (Adenosine receptor A2b [20]): > 10000 nM
Ki (Adenosine receptor A2a [21]): 2030 nM
Ki (Adenosine receptor A1 [22]): 255 nM
Ki (Adenosine receptor A3 [23]): 25 nM
Ratio [4]: 10.2
Ratio [5]: > 400
inhibition [24]: 50%

Structure (SMILES): O=C(Nc1cccc(Cl)c1)Nc1nc2nn(CCc3cc(Br)c(Br)cc3Br)cc2c2nc(-c3ccco3)nn12
Ki (Adenosine receptor A1 [25]): 389 nM
Ki (Adenosine receptor A2a [26]): 3600 nM
Ki (Adenosine receptor A2b [27]): 1820 nM
Ratio [4]: 5.5
Ratio [5]: 26
inhibition [24]: 32%
Ki (Adenosine receptor A3 [28]): 71 nM

Other lines, results leading:

Ki (Adenosine receptor A1 [1]): 1020 nM
Ki (Adenosine receptor A2a [2]): 796 nM
Ki (Adenosine receptor A3 [3]): 2.78 nM
Ratio [4]: 365
Ratio [5]: 162
inhibition [6]: 70%
Ki (Adenosine receptor A2b [7]): 450 nM
Structure (SMILES): CC(C)(C)n1cc2c(nc(NC(=O)Nc3cccc(Cl)c3)n3nc(-c4ccco4)nc23)n1

Ki (Adenosine receptor A2b [8]): 261 nM
Ki (Adenosine receptor A2a [9]): 1390 nM
Ki (Adenosine receptor A1 [10]): 1100 nM
IC50 (Adenosine receptor A3 [11]): 2.7 nM
Ratio [4]: 5480
Ratio [5]: 1300
inhibition [12]: 94%
Ki (Adenosine receptor A3 [13]): 0.2 nM
Structure (SMILES): COc1ccc(NC(=O)Nc2nc3nn(C)cc3c3nc(-c4ccco4)nn23)cc1
